Reference: ChEMBL document CHEMBL1130160 (J Med Chem, 1997)

Tests used:
[1] = molecular target: Estrogen receptor (Homo sapiens, UniProt Q92731+P03372); settings: mcf7
[2] = test system: Rattus norvegicus; assay: Percent decrease in serum cholesterol relative to OVX control at 10 mg/kg in rat was determined (in vivo); format: functional
Method in brief: (§1)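 OVX Sprague–Dawley rats (75 days old), 5–6 per group, dosed once daily by oral gavage for 4 consecutive days, starting 14 days after ovariectomy. Vehicle was 20% β-hydroxycyclodextrin at 1 mL/kg, or 1.5% carboxymethylcellulose in some cases. Rats were fasted after the last dose and bled by cardiac puncture next morning.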

[3] = test system: Rattus norvegicus; assay: Dose required to reduce serum cholesterol by 50% relative to OVX controls was determined (in vivo); format: functional
Method in brief: as §1

[4] = test system: Rattus norvegicus; assay: Percent decrease in serum cholesterol relative to OVX control at 1 mg/kg in rat; format: functional
Method in brief: as §1

[5] = test system: Rattus norvegicus; assay: Minimum effective dose at which significant increase in uterine eosinophil peroxidase (EPO) activity in rat was determined (in vivo); format: functional; settings: read-out: MED
[6] = test system: Rattus norvegicus; assay: Percent decrease in serum cholesterol relative to OVX control at 0.1 mg/kg in rat was determined (in vivo); format: functional
Method in brief: as §1

[7] = test system: Rattus norvegicus; assay: Minimum effective dose at which significant increase in uterine weight/body weight in rat was determined (in vivo); format: functional; settings: read-out: MED
Method in brief: (§2)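 In 75-day OVX Sprague–Dawley rats dosed orally for 4 days, beginning 2 weeks post-ovariectomy with 5–6 rats per group, whole uteri were weighed the morning after fasting. MED is the lowest dose giving a significant (p≤0.05) rise in uterine weight/body weight, expressed as % increase over OVX controls ±SE.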

[8] = test system: Rattus norvegicus; assay: Minimum effective dose at which significant increase in uterine weight/body weight in rat was determined (in vivo); expressed as % increase relative to ovariectomized (OVX) controls; format: functional
Method in brief: as §2

| SMILES | IC50 [1] [µM] | Decrease [2] [%] | ED50 [3] [mg/kg] | Decrease [4] [%] | minimal effective dose [5] [mg/kg] | Decrease [6] [%] | minimal effective dose [7] [mg/kg] | Increase [8] [%] |
| --- | --- | --- | --- | --- | --- | --- | --- | --- |
| Cc1c(O)cc(C)c2c(C(=O)c3ccc(OCCN4CCCCC4)cc3)c(-c3ccc(O)cc3)sc12 | 0.1 |  |  |  |  |  |  |  |
| C#Cc1ccc(-c2sc3cc(O)ccc3c2C(=O)c2ccc(OCCN3CCCCC3)cc2)cc1 |  | 35.8 | > 10 | 32.7 | > 10 | 9.1 | > 10 |  |
| Cl.O=C(c1ccc(OCCN2CCCCC2)cc1)c1c(-c2ccc(O)cc2)sc2cc(Cl)ccc12 | 1 | 37.6 | > 10 | -6.8 | > 10 | -5.1 | 10 | 49.6 |
| Cc1cc2c(C(=O)c3ccc(OCCN4CCCCC4)cc3)c(-c3ccc(O)cc3)sc2cc1O |  | 43.7 | 5.4 | 42.2 | > 10 | -4.3 | > 10 |  |
| COc1ccc2c(C(=O)c3ccc(OCCN4CCCCC4)cc3)c(-c3ccc(O)cc3)sc2c1 | 0.25 | 50 | < 0.1 | 64.5 | > 10 | 54.8 | 1 | 33.5 |
| O=C(c1ccc(OCCN2CCCCC2)cc1)c1c(-c2ccc(O)cc2)sc2cccc(O)c12 | 0.19 | 31.8 | > 10 | 18 | > 10 | 29.6 | > 10 |  |
| COc1ccc(-c2sc3cc(O)ccc3c2C(=O)c2ccc(OCCN3CCCCC3)cc2)cc1 | 1 | 72.6 | < 0.1 | 75.6 | > 10 | 65.2 | > 10 |  |
| Cl.O=C(c1ccc(OCCN2CCCCC2)cc1)c1c(-c2ccccc2)sc2ccccc12 | 0.3 | 45.6 | < 0.1 | 72.6 | > 10 | 59.4 | 0.1 | 59.2 |
| O=C(c1ccc(OCCN2CCCCC2)cc1)c1c(-c2ccc([N+](=O)[O-])cc2)sc2cc(O)ccc12 | 0.5 |  |  |  |  |  |  |  |
| O=C(O)c1ccc(-c2sc3cc(O)ccc3c2C(=O)c2ccc(OCCN3CCCCC3)cc2)cc1 |  | 24.6 |  | -8.8 | > 10 | 3.1 | > 10 |  |
| O=C(c1ccc(OCCN2CCCCC2)cc1)c1c(-c2ccc(O)c(Cl)c2)sc2cc(O)ccc12 | 0.0023 |  | 1.2 | 52.7 | > 10 |  | 10 | 30.3 |
| CC/C(=C(\c1ccccc1)c1ccc(OCCN(C)C)cc1)c1ccccc1 [TAMOXIFEN] |  | 67 | 0.2 | 71.1 | 0.1 | 39.2 | 0.1 | 62.4 |
| O=C(c1ccc(OCCN2CCCCC2)cc1)c1c(-c2ccc3ccccc3c2)sc2cc(O)ccc12 | 0.08 |  | 0.2 |  | 0.1 |  | 0.1 |  |
| COc1cc(O)ccc1-c1sc2cc(O)ccc2c1C(=O)c1ccc(OCCN2CCCCC2)cc1 | 0.002 |  | < 0.1 | 79 | 1 |  | 0.1 |  |
| O=C(c1ccc(OCCN2CCCCC2)cc1)c1c(-c2ccc(O)cc2)sc2cc(O)c(O)cc12 | 0.4 |  |  |  |  |  |  |  |
| O=C(c1ccc(OCCN2CCCCC2)cc1)c1c(-c2ccc(O)cc2)sc2c(O)cccc12 | 0.3 | -3.4 |  | -11.7 | > 10 | -6.1 | 10 | 43.5 |
| NC(=O)c1ccc(-c2sc3cc(O)ccc3c2C(=O)c2ccc(OCCN3CCCCC3)cc2)cc1 |  | 10 |  | -21.3 | > 10 | -3.2 | > 10 |  |

| SMILES | IC50 [1] [µM] | Decrease [2] [%] | ED50 [3] [mg/kg] | Decrease [4] [%] | minimal effective dose [5] [mg/kg] | Decrease [6] [%] | minimal effective dose [7] [mg/kg] | Increase [8] [%] |
| --- | --- | --- | --- | --- | --- | --- | --- | --- |
| Cc1cc2c(C(=O)c3ccc(OCCN4CCCCC4)cc3)c(-c3ccc(O)cc3)sc2c(C)c1O | 0.5 |  |  |  |  |  |  |  |
| Cc1cc(O)ccc1-c1sc2cc(O)ccc2c1C(=O)c1ccc(OCCN2CCCCC2)cc1 | 0.002 |  | 0.4 |  | > 10 |  | 0.1 |  |
| COc1ccc(-c2sc3ccccc3c2C(=O)c2ccc(OCCN3CCCCC3)cc2)cc1.O=C(O)CC(O)(CC(=O)O)C(=O)O | 0.1 |  |  |  |  |  |  |  |
| O=C(c1ccc(OCCN2CCCCC2)cc1)c1c(-c2ccc(O)cc2)sc2cc(O)cc(O)c12 | 0.35 |  |  |  |  |  |  |  |
| COc1ccc2c(C(=O)c3ccc(OCCN4CCCCC4)cc3)c(-c3ccccc3)sc2c1 | > 1 |  |  |  |  |  |  |  |
| O=C(c1ccc(OCCN2CCCCC2)cc1)c1c(-c2ccc(O)cc2)sc2cc(O)c(F)cc12 | 0.003 | 31.6 | > 10 | 4.1 | > 10 | 4.6 | > 10 |  |
| O=C(c1ccc(OCCN2CCCCC2)cc1)c1c(-c2ccc(O)cc2)sc2cc(O)c3ccccc3c12 | 0.5 |  |  |  |  |  |  |  |
| C#Cc1ccc2c(C(=O)c3ccc(OCCN4CCCCC4)cc3)c(-c3ccc(O)cc3)sc2c1 |  | 65.8 | 0.5 | 58.7 | > 10 | 39.4 | 1 | 27.8 |
| Cc1cc(-c2sc3cc(O)ccc3c2C(=O)c2ccc(OCCN3CCCCC3)cc2)ccc1O | 0.001 |  | 1 | 73.9 | > 10 | 28.4 | > 10 |  |
| COc1ccc2c(C(=O)c3ccc(OCCN4CCCCC4)cc3)c(-c3ccc4c(c3)OCO4)sc2c1 | 0.5 |  |  |  |  |  |  |  |
| COc1ccc2c(C(=O)c3ccc(OCCN4CCCCC4)cc3)c(-c3ccc(CO)cc3)sc2c1 | 0.6 |  |  |  |  |  |  |  |
| O=C(c1ccc(OCCN2CCCCC2)cc1)c1c(-c2ccccc2O)sc2cc(O)ccc12 | 0.01 |  | > 10 |  | > 10 | 7.8 | > 10 |  |
| O=C(c1ccc(OCCN2CCCCC2)cc1)c1c(-c2ccc(O)cc2)sc2ccc(O)cc12 | 0.1 | 22.6 |  | 3.7 | > 10 | 10.4 | > 10 |  |
| O=C(c1ccc(OCCN2CCCCC2)cc1)c1c(-c2cccc(F)c2)sc2cc(O)ccc12 | 0.0025 |  | 1 | 62 | > 10 |  | 0.1 |  |
| Cc1ccccc1-c1sc2cc(O)ccc2c1C(=O)c1ccc(OCCN2CCCCC2)cc1 | 0.0007 |  | > 10 |  | > 10 |  | 10 |  |
| COc1ccc(-c2sc3c(OC)c(OC)c(OC)cc3c2C(=O)c2ccc(OCCN3CCCCC3)cc2)cc1.Cl | 0.35 |  |  |  |  |  |  |  |
